The source made the active and inactive calls. The calls are words filed in the database; no cut-off is given here.
Legend:
[1] = test system: HeLa; assay: Induction of caspase 12 translocation from endoplasmic reticulum to nucleus in human HeLa cells at 50 uM after 72 hrs by DAPI staining; assay type: functional, cell-based
How it was run: (§1)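 HeLa cells treated 72 h with compound or vehicle; immunocytochemistry co-labeling with anti-AIF and anti-caspase-12 antibodies, nuclei stained with DAPI to assess nuclear localization.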

[2] = test system: HeLa; assay: Induction of stress granules in human HeLa cells assessed as MLN51 and FMRP marker protein at 100 uM after 2 hrs; assay type: functional, cell-based
How it was run: (§2)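 HeLa on coverslips in DMEM/5% FCS, cultured 24 h, then exposed to 50 nM-500 μM for 30 min to 8 h; immunofluorescence for stress-granule markers MLN51 (rabbit) and FMRP (mouse); cycloheximide 10 μg/mL and puromycin 100 μg/mL (1 h) as positive controls.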

[3] = test system: KB; assay: Cytotoxicity against human KB cells after 72 hrs by MTS assay; assay type: functional, cell-based
How it was run: (§3)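 Human cancer lines treated for 72 h and proliferation/viability read by MTS assay; dose-response curves in duplicate with IC50 taken from the curves; MCF7R is the P-gp (MDR1)-expressing resistant line.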

[4] = test system: HL-60; assay: Induction of apoptosis in human HL60 cells assessed as […] mediated LEHD-AMC substrate cleavage at 1 to 1000 nM after 48 hrs by spectroscopy; assay type: functional, cell-based
[5] = test system: HL-60; assay: Inhibition of proteasome activity in human HL60 cells at 2 to 20 nM
How it was run: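 Lysates of HL60 cells incubated with compound; in vitro chymotrypsin-like and trypsin-like proteasome activities measured with fluorogenic AMC substrates (LLVY-AMC, RLR-AMC).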

[6] = test system: HL-60; assay: Antiproliferative activity against human HL60 cells at 50 nM in presence of […] inhibitor 3-methyladenine; assay type: functional, cell-based
How it was run: (§4)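 HL60 cells exposed for 72 h, with or without co-treatment with Z-VAD-FMK (50 μM), necrostatin-1 (50 μM) or 3-methyladenine (2 mM). Antiproliferative effect was compared against vehicle.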

[7] = test system: HeLa; assay: Induction of stress granules in human HeLa cells assessed as MLN51 and FMRP marker protein at 500 nM after 8 hrs; assay type: functional, cell-based; how it was run: as §2
[8] = test system: H9c2; assay: Cytotoxicity against rat H9c2 cells at 20 nM after 48 hrs by FACS analysis; assay type: cell-based; conditions: h9c2, 48 h, 0.02 µM
How it was run: (§5)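 Rat H9c2 cardiomyoblasts treated 24 h (0.5-50 nM) or 24, 48 and 72 h (20 nM) versus vehicle; annexin V plus propidium iodide labeling and FACS for apoptosis; viability in parallel by MTS; doxorubicin 1 μM as positive control.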

[9] = test system: H9c2; assay: Cytotoxicity against rat H9c2 cells at 20 nM after 72 hrs by FACS analysis; assay type: cell-based; conditions: h9c2, 72 h, 0.02 µM; how it was run: as §5
[10] = test system: HL-60; assay: Antiproliferative activity against human HL60 cells at 50 nM in presence of caspase inhibitor Z-VAD-FMK; assay type: functional, cell-based; how it was run: as §4
[11] = test system: HepG2; assay: Enhancement of doxorubicin-induced cytotoxicity against human HepG2 cells after 72 hrs by MTS assay; assay type: functional, cell-based
How it was run: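 HepG2 cells given the test agent alone or together with 150 nM doxorubicin for 72 h; proliferation by MTS assay; duplicate experiments, n = 3.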

[12] = test system: HCT-15; assay: Cytotoxicity against human HCT15 cells after 72 hrs by MTS assay; assay type: functional, cell-based; conditions: Homo sapiens, HCT-15, 72 h; read-out: IC50; how it was run: as §3
[13] = test system: HeLa; assay: Induction of stress granules in human HeLa cells assessed as MLN51 and FMRP marker protein at >10 uM; assay type: functional, cell-based; how it was run: as §2
[14] = test system: HeLa; assay: Effect on apoptosis inducing factor localization into nucleus in human HeLa cells at 20 nM after 72 hrs; assay type: functional, cell-based
[15] = test system: Mus musculus; assay: Toxicity in B6 mouse assessed as diarrhea at 0.1 mg/kg, ip twice a day for 4 consecutive days measured on day 13; assay type: organism-based; parameters: dose 0.1 mg/kg, route intraperitoneal; conditions: in vivo
How it was run: (§6)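 Male B6 mice dosed i.p. at 0.1 mg/kg twice daily for four consecutive days; body weight recorded daily over 13 days and signs of acute toxicity such as diarrhea noted.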

[16] = test system: HL-60; assay: Cytotoxicity against human HL60 cells at 20 uM after 72 hrs in presence of m-calpain inhibitor N-acetyl-Leu-Leu-methioninal; assay type: functional, cell-based
How it was run: (§7)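 HL60 cells treated 72 h with or without caspase-12 inhibitor ATAD (10 μM) or m-calpain inhibitor N-acetyl-Leu-Leu-methioninal (20 μM); cytotoxicity compared with vehicle.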

[17] = test system: HepG2; assay: Cytotoxicity against human HepG2 cells after 72 hrs by MTS assay; assay type: functional, cell-based; conditions: Homo sapiens, HepG2, 72 h; read-out: IC50; how it was run: as §3
[18] = test system: H9c2; assay: Induction of apoptosis in rat H9c2 cells at 20 nM after 48 hrs by FACS analysis; assay type: cell-based; conditions: h9c2, 48 h, 0.02 µM; how it was run: as §5
[19] = test system: Mus musculus; assay: Toxicity in B6 mouse assessed as body weight loss at 0.1 mg/kg, ip twice a day for 4 consecutive days measured on day 13; assay type: organism-based; parameters: dose 0.1 mg/kg, route intraperitoneal; conditions: in vivo; how it was run: as §6
[20] = test system: HL-60; assay: Antiproliferative activity against human HL60 cells at 50 nM in presence of […] inhibitor necrostatin 1; assay type: functional, cell-based; how it was run: as §4
[21] = test system: HL-60; assay: Cytotoxicity against human HL60 cells after 72 hrs by MTS assay; assay type: functional, cell-based; conditions: HL-60, 72 h
How it was run: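 HL60 cells exposed to compound for 72 h; proliferation/viability read by MTS assay. IC50 taken from dose-response curves run in duplicate.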

[22] = test system: H9c2; assay: Induction of apoptosis in rat H9c2 cells at 20 nM after 72 hrs by FACS analysis; assay type: cell-based; conditions: h9c2, 72 h, 0.02 µM; how it was run: as §5
[23] = test system: HL-60; assay: Induction of apoptosis in human HL60 cells assessed as caspase 3/7-mediated DEVD-AMC substrate cleavage at 1 to 1000 nM after 48 hrs by spectroscopy; assay type: functional, cell-based
How it was run: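 HL60 cells treated 48 h, doxorubicin as positive control; whole-cell extracts incubated with DEVD-AMC, fluorescence release followed over time; rate from slope of linear phase, expressed as fold-activation over DMSO-treated control.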

[24] = test system: HeLa; assay: Induction of eIF-2alpha phosphorylation in human HeLa cells at 100 uM by Western blotting; assay type: functional, cell-based
How it was run: (§8)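 HeLa cells treated 1 h with DMSO, sodium arsenite (500 μM, positive control) or compound (100 or 500 μM); 10 μg total protein by SDS-PAGE/Western blot with anti-eIF2α and anti-phospho-eIF2α, ECL detection.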

[25] = test system: HL-60; assay: Cytotoxicity against human HL60 cells at 20 uM after 72 hrs in presence of caspase 12 inhibitor ATAD; assay type: functional, cell-based; how it was run: as §7
[26] = test system: HeLa; assay: Induction of apoptosis inducing factor translocation from […] to nucleus in human HeLa cells at 50 uM after 72 hrs by DAPI staining; assay type: functional, cell-based; how it was run: as §1
[27] = test system: HCT-116; assay: Cytotoxicity against human HCT116 cells after 72 hrs by MTS assay; assay type: functional, cell-based; conditions: HCT-116, 72 h; how it was run: as §3
[28] = test system: HL-60; assay: Cell cycle arrest in human HL60 cells assessed as increase in G0/G1 peak at 20 nM after 48 hrs by FACS analysis; assay type: functional, cell-based
How it was run: (§9)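 HL60 cells treated for 48 h; vehicle control 1% DMSO, doxorubicin as positive control. Propidium iodide staining, DNA content by flow cytometry giving cell-cycle distribution (G2/M, G0-G1 peaks); n = 4, each sample in duplicate.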

[29] = test system: HL-60; assay: Induction of apoptosis in human HL60 cells assessed as caspase 9-mediated […]-AMC substrate cleavage at 1 to 1000 nM after 48 hrs by spectroscopy; assay type: functional, cell-based
[30] = test system: HL-60; assay: Induction of apoptosis in human HL60 cells assessed as cell killing at 20 nM after 72 hrs by annexin V flow cytometry; assay type: functional, cell-based
How it was run: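 HL60 cells treated with 20 nM for 72 h; apoptosis quantified by annexin V staining and flow cytometry.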

[31] = test system: MCF7; assay: Cytotoxicity against human MCF7 cells after 72 hrs by MTS assay; assay type: functional, cell-based; conditions: Homo sapiens, MCF7, 72 h; read-out: IC50; how it was run: as §3
[32] = test system: MCF7; assay: Cytotoxicity against human MCF7 cells expressing P-glycoprotein after 72 hrs by MTS assay; assay type: functional, cell-based; conditions: Homo sapiens, MCF7, 72 h; read-out: IC50; how it was run: as §3
[33] = target: ATP-dependent translocase ABCB1 (Homo sapiens, UniProt P08183); assay: Inhibition of P-glycoprotein expressing human MCF7 cells assessed as change in rhodamine 123 efflux at 0.1 to 1 uM; assay type: cell-based
[34] = test system: H9c2; assay: Induction of apoptosis in rat H9c2 cells at 0.5 to 50 nM after 24 hrs by FACS analysis; assay type: cell-based; conditions: h9c2, 24 h, 0.05 µM; how it was run: as §5
[35] = test system: HeLa; assay: Induction of eIF-2alpha phosphorylation in human HeLa cells at 500 uM by Western blotting; assay type: functional, cell-based; how it was run: as §8
[36] = organism: Oryctolagus cuniculus; assay: Inhibition of capped and polyadenylated luciferase mRNA […] in rabbit reticulocyte lysate at 10000 nM after 1 hr; assay type: functional
How it was run: (§10)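 Cell-free translation of capped, polyadenylated luciferase mRNA in rabbit reticulocyte lysate, luciferase output as read-out; incubation 1 h; IC50 derived.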

[37] = test system: HeLa; assay: Induction of stress granules in human HeLa cells assessed as MLN51 and FMRP marker protein at 100 uM after 8 hrs; assay type: functional, cell-based; how it was run: as §2
[38] = test system: HL-60; assay: Cell cycle arrest in human HL60 cells assessed as increase in G0/G1 peak at 200 nM after 48 hrs by FACS analysis; assay type: functional, cell-based; how it was run: as §9
[39] = test system: HL-60; assay: Induction of apoptosis in human HL60 cells assessed as caspase 3/7-mediated DEVD-AMC substrate cleavage at 24 to 72 hrs by spectroscopy; assay type: functional, cell-based
[40] = Inhibition of capped and polyadenylated luciferase mRNA in rabbit reticulocyte lysate; assay type: functional, Oryctolagus cuniculus; how it was run: as §10

Sequence of ATP-dependent translocase ABCB1 (P08183 whole entry): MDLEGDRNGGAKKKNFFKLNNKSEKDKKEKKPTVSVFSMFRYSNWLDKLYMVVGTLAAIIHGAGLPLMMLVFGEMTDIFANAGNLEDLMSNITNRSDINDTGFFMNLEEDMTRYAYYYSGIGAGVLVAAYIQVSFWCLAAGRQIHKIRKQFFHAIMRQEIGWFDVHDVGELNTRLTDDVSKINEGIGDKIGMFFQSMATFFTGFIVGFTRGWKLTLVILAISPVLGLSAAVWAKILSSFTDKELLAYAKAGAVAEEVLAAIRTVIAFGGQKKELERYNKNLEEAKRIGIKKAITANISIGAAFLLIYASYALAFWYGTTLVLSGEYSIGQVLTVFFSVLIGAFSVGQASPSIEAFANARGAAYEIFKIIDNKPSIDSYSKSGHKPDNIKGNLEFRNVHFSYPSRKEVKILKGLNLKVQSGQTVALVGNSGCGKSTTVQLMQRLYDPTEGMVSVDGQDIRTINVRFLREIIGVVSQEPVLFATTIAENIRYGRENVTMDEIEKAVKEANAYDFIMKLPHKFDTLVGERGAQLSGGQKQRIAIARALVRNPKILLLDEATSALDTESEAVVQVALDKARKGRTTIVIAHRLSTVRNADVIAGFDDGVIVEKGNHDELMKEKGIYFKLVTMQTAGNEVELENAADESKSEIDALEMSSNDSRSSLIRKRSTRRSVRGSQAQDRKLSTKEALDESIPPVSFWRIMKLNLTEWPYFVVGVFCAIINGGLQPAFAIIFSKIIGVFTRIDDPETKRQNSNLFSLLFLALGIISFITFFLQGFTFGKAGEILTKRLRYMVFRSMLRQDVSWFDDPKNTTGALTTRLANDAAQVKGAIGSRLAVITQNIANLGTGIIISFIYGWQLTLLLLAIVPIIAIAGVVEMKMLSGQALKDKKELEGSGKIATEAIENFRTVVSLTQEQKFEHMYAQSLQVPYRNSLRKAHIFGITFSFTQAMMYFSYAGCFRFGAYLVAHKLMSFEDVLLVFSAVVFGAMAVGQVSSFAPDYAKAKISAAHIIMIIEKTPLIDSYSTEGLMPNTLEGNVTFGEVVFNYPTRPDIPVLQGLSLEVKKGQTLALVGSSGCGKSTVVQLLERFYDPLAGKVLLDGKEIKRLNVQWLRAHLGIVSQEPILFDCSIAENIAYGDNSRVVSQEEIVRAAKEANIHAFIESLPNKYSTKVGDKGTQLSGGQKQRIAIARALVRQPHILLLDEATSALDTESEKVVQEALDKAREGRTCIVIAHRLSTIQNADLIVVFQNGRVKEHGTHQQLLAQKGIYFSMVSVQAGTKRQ

COc1cc(OC)c2c(c1)O[C@@]1(c3ccc(Br)cc3)[C@H](c3ccccc3)C[C@@H](O)[C@@]21O
Activity [1]: Active | Activity [2]: Active | IC50 [3]: < 1 nM | Activity [4]: inactive | Activity [5]: inactive | Activity [6]: inactive | Activity [7]: Active | Activity [8]: Non-toxic | Activity [9]: Non-toxic | Activity [10]: inactive | Activity [11]: Active | IC50 [12]: 1 nM | Activity [13]: Active | Activity [14]: Active | Activity [15]: Non-toxic | Activity [16]: Active | IC50 [17]: 4 nM | Activity [18]: Not Active | Activity [19]: Non-toxic | Activity [20]: inactive | IC50 [21]: < 1 nM | Activity [22]: Not Active | Activity [23]: inactive | Activity [24]: Active | Activity [25]: inactive | Activity [26]: Active | IC50 [27]: < 1 nM | Activity [28]: Active | Activity [29]: inactive | Activity [30]: Active | IC50 [31]: 1 nM | IC50 [32]: < 1 nM | Activity [33]: Not Active | Activity [34]: Not Active | Activity [35]: Active | Activity [36]: Active | Activity [37]: Active | Activity [38]: Active | Activity [39]: inactive | IC50 [40]: 200 nM
